Sampled rows, rich in hits. Any-hit rate of the full collection: about 3.7%.
ROMK mod: ROMK potassium channel modulators, primary screen, cell-based, thallium flux, MLSMR library. ATP-sensitive inward rectifier potassium channel 1 (Homo sapiens), P48048. 130,000 compounds, 2% hits. B-score at 10 µM. Tet-inducible ROMK, thallium flux fluorescence; actives lie on both sides;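 active means signal ratio slope over the read window, or its plate-corrected B-score, at least 3 SD from the plate mean, either direction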;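 further: B-score of the F/F0 ratio slope over 7 to 12 s after thallium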
Arbovirus anti: antivirals against arbovirus infection, primary screen, cell-based, full library, 10K replicate subset; AID 1251, 2008; arbovirus infection cell-based antiviral screen; inhibition, % at 10 µM; 200,000 compounds, 0.37% hits; in the data active means inhibition above about 30%
Mdm2 ligase inh: MDM2-luciferase reporter signal enhancers, primary screen, MDM2 E3 ligase inhibitor project, cell-based, luminescence, 1536-well. cell-based MDM2 ubiquitination luciferase reporter, 2 h; 0 = plate control, 100 = twice control, blank-subtracted. 210,000 compounds, 0.11% hits. signal enhancement, % at 5 µM. E3 ubiquitin-protein ligase Mdm2 (Homo sapiens), Q00987;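 active means signal enhancement of 30% or more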;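 further: luminescence tracks abundance of the self-degrading MDM2-luciferase fusion protein; higher signal means inhibition of MDM2 E3 ligase activity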
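system = mammalian cells stably expressing self-ubiquitinating, self-degrading MDM2 E3–luciferase fusion | quantity = 2000 cells per well seeded | incubation = 4 h cell settling then 2 h compound exposure, 37 °C | signal = SteadyLite luminescence, 15 min reagent step | benchmarks = plate control and blank wells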
KCC2 mod: KCC2 cotransporter modulators, thallium flux, primary screen, cell-based, HEK293 KCC2, FluoZin-2 fluorescence, MLSMR. Solute carrier family 12 member 5 (Homo sapiens), Q9H2X9. KCC2 cells, thallium flux FluoZin-2 fluorescence. B-score of Tl+ flux slope (higher = more flux/activation; lower = inhibition) at 10 µM. 190,000 compounds, 2.2% hits;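 active means thallium flux slope and its plate-corrected score both differing from the plate sample mean at a set confidence after two filtering rounds, in either direction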;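 further: slope of fluorescence scaled to starting intensity during 10 to 20 s after thallium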
Target sequence (Q9H2X9 whole entry, looked up): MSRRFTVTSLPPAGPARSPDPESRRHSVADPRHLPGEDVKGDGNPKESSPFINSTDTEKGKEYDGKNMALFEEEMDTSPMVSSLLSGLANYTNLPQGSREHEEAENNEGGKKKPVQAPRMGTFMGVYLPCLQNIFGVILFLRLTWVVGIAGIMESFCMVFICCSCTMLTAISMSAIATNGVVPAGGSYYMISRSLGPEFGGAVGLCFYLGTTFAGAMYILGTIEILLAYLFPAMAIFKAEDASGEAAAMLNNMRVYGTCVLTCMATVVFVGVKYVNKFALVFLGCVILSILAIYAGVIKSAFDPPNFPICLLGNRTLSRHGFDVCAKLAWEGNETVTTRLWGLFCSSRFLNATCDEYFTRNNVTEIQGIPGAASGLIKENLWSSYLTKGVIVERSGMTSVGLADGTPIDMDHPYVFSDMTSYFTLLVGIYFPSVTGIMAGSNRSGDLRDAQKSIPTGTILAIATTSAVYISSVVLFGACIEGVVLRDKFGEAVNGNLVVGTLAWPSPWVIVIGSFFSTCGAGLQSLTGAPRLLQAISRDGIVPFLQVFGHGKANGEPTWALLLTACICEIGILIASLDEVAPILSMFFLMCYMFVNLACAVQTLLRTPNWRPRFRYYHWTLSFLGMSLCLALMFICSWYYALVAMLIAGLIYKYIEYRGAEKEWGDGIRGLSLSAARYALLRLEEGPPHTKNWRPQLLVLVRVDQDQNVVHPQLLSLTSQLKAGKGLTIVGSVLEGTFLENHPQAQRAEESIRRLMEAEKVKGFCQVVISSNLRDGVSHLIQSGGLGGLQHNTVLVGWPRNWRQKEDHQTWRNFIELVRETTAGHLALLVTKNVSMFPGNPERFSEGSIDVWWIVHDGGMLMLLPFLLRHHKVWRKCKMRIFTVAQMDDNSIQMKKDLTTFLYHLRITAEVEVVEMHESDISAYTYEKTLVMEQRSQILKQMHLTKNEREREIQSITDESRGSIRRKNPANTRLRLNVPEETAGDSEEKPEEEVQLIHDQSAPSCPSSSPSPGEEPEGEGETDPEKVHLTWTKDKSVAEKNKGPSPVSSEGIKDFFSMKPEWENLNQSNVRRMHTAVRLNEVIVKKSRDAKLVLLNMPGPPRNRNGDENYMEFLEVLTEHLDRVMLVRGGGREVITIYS
PKD1 kinase inh: inhibitors of human PKD1 kinase, biochemical, fluorescence polarization | AID 797, 2007 | 200,000 compounds, 0.056% hits | inhibition, % (test concentration not listed) | PKD1 kinase fluorescence polarization assay | Serine/threonine-protein kinase D1 (Homo sapiens), Q15139; in the data active means inhibition above about 50%
Calpain2 inh: inhibitors of pig calpain II, primary screen, biochemical, fluorogenic peptide substrate, 1536-well; purified calpain II, 30 min; inhibition, % at 16 µM; 220,000 compounds, 0.37% hits; AID 1236, 2008;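 active means inhibition above about 50%, limit read from the data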
ROMK retest: ROMK channel modulator hit retest, confirmation, cell-based, thallium flux, duplicate, resupplied hits | shares compounds with ROMK mod | fluorescence ratio; stronger effect = lower value | normalized thallium flux (F/F0 slope) at 10 µM | 3,000 compounds, 54% hits | AID 1917, 2009;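 active means Flux at 10 µM at least 3 SD below or above vehicle control mean in one or both replicates; inconclusive means no clear call, values can overlap the other calls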
Each line names hits and unclear results; the compound was inactive in the other large screens (follow-up assays come after a bar, where shown).

CCCn1c(SCC(N)=O)nnc1-c1ccco1	none (no result: ROMK mod)
Cc1cccc(-n2c(C)cc(C=C3C(=O)c4ccccc4C3=O)c2C)c1	none (no result: ROMK mod) | ROMK retest 0.0364
O=C(COc1ccc(Cl)cc1Cl)NCc1ccco1	none (no result: KCC2 mod)
O=C(Cc1cccs1)NNC(=S)NCc1ccco1	ROMK mod -9.4 (no result: KCC2 mod) | ROMK retest inactive
Cc1ccc(NC(=O)C2CCN(S(C)(=O)=O)CC2)cc1C	ROMK mod 1.6 | ROMK retest inactive
CCCCCCCn1c(=N)n(CC(=O)c2ccco2)c2ccccc21	ROMK mod -5.3 | ROMK retest 0.053
COC(=O)c1cc(S(=O)(=O)Nc2ccsc2C(=O)OC)oc1C	none (no result: Arbovirus anti, PKD1 kinase inh)
COC(=O)CNC(=O)C(C)NC(=O)CNC(=O)OCc1ccccc1 (stereo unspecified)	none (no result: ROMK mod) | ROMK retest inactive
S=C(Nc1ccccn1)NC1CCCC1	none
CC(Oc1ccc(Cl)cc1Cl)C(=O)OCn1nnc2ccccc2c1=O (stereo unspecified)	ROMK mod 3.7 | ROMK retest inactive
COCCCn1c(C)nc2c(c1=O)c1nc3ccccc3nc1n2CCc1ccccc1	ROMK mod -4 (no result: KCC2 mod) | ROMK retest 0.05
CCOCCn1c(SC(C)C(C)=O)nc2c1c(=O)[nH]c(=O)n2C (stereo unspecified)	none (no result: Arbovirus anti, PKD1 kinase inh)
CSc1ccccc1NC(=O)CN(C)Cc1ccc(Br)cc1	none (no result: ROMK mod)
COc1ccccc1N1CCN(C(=O)CSc2ccccc2)CC1	none
CCOC(=O)C1(C)/C(=N/Nc2ccccc2Cl)C(=O)C(=O)N1c1ccccc1 (stereo unspecified)	none (no result: ROMK mod)
C/C(CC(=O)NCc1ccco1)=N\NC(=O)COc1ccc(Cl)cc1Cl	ROMK mod 3.6 | ROMK retest inactive
Cc1ccc(-n2ncc(C(=O)Nc3cc(Cl)ccc3C)c2C2CCNCC2)cc1C	ROMK mod -3.2 | ROMK retest 0.045
CN(C)S(=O)(=O)c1cc(S(=O)(=O)N(C)C)c(Cl)cc1N	none (no result: KCC2 mod)
COC(=O)c1ccc2c(c1)C(C)(C)C(/C=C/c1ccc(O)cc1)=[N+]2C	none (no result: ROMK mod)
COc1ccc(/C=C2\NC(=O)C(C=NCc3ccccc3)=C2O)cc1	none (no result: ROMK mod)
CCOC(=O)c1c(NC(=O)C[n+]2ccc(Cc3ccccc3)cc2)sc(C)c1C	ROMK mod -3.8 | ROMK retest 0.061
COc1cc(CN2CCN(Cc3ccc([N+](=O)[O-])cc3)CC2)c([N+](=O)[O-])cc1OC	ROMK mod -4.3 | ROMK retest 0.044
Cc1ccccc1NC(=O)c1snc2c(=O)[nH]cnc12	none
CC1CN(c2ccc([N+](=O)[O-])c(NCCOc3ccccc3)c2)CCN1 (stereo unspecified)	ROMK mod -2.5 | ROMK retest 0.062
Cc1c([N+](=O)[O-])c2ccc(O)cc2n1-c1ccccc1	none (no result: Arbovirus anti, PKD1 kinase inh)
COc1cc(/C=C/C(=O)NCc2nc3ccccc3[nH]2)cc(OC)c1OC	none (no result: ROMK mod, Arbovirus anti, PKD1 kinase inh)
Cc1nc2ccccc2c(=O)n1/N=C/c1ccc2ccccc2c1O	none (no result: ROMK mod, Arbovirus anti, PKD1 kinase inh) | ROMK retest inactive
Cc1ccc(S(=O)(=O)N2CCC(=O)N(C(COCc3ccc(Cl)c(Cl)c3)Cc3ccccc3)CC2)cc1 (stereo unspecified)	ROMK mod -4.7 (no result: Mdm2 ligase inh) | ROMK retest 0.061
C=CCNC(=S)NNC(=O)c1ccc(=O)n(Cc2ccc(Cl)cc2Cl)c1	none
CCCn1c(C)cc(C(=O)COC(=O)c2nccnc2N)c1C	none (no result: ROMK mod)
CCOC(=O)C1(CCOc2ccccc2)CCN(Cc2ccncc2)CC1	none (no result: ROMK mod)
CC1=CC2=NC(=O)/C(=C\c3cccn3CCOc3cccc(C)c3)C(=N)N2O1	none
O=[N+]([O-])c1ccc(N2CCN(C(=S)c3cccc([N+](=O)[O-])c3)CC2)cc1	ROMK mod -3.1 (no result: Arbovirus anti, PKD1 kinase inh) | ROMK retest 0.065
C[C@]12CCC(=O)C=C1CC[C@@H]1[C@@H]2CC[C@@]2(C)[C@H]1CC[C@]2(O)C(=O)CO	none (no result: ROMK mod, Mdm2 ligase inh)
CC1CCN(c2cc(N)c(Cl)cc2[N+](=O)[O-])CC1	none (no result: ROMK mod, KCC2 mod) | ROMK retest 0.069
O=C(NC(=S)Nc1cccnc1)c1cccs1	none
C=CCNC(=O)/C(C#N)=C/c1ccc(OS(=O)(=O)c2ccc(C)cc2)c(OC)c1	ROMK mod -4.6 | ROMK retest 0.042
Cc1[nH]n(-c2ccccc2)c(=O)c1/C=N/c1nn[nH]n1	none
C=CCn1c(COc2ccc(Cl)cc2)nnc1SCc1ccc(C#N)cc1	none (no result: ROMK mod) | ROMK retest inconclusive
O=C(CN1CCN(Cc2ccccc2Cl)C1=O)NC1CCCCCCC1	ROMK mod -2.64 (no result: KCC2 mod) | ROMK retest 0.0573
CC(NC(=O)/C(C#N)=C/c1cccs1)c1ccccc1 (stereo unspecified)	ROMK mod -4.6 | ROMK retest 0.054
OC[C@@H]1CCCN1Cc1cn(-c2ccccc2)nc1-c1ccc2c(c1)OCO2	none (no result: KCC2 mod)
Cc1cc(/C=N/NC(=O)c2cccc(F)c2)c(C)n1-c1ccccc1	ROMK mod 4.8 | ROMK retest inactive
O=S(=O)(NC1CCCC1)c1ccc(S(=O)(=O)N(Cc2cccs2)CC2CCCO2)cc1 (stereo unspecified)	ROMK mod -3.1 | ROMK retest inactive
COC(=O)c1ccccc1NC(=O)c1ccc(NS(C)(=O)=O)cc1	none
CCOc1ccccc1/C=N/NC(=O)CNC(=O)c1cccs1	ROMK mod -2.1 | ROMK retest inactive
COCCCNc1ccc([N+](=O)[O-])cc1C(=O)Nc1cccc(C)n1	ROMK mod -4.1 | ROMK retest 0.045
Cc1c(CN2CCC(CO)(Cc3ccccc3)CC2)c2ccccc2n1C	ROMK mod -2.4 | ROMK retest 0.06
CSc1c2c(nc3ncnn13)CCC2	none
COc1ccccc1C(=O)Oc1ccc2c(c1)O/C(=C\c1ccncc1)C2=O	none (no result: ROMK mod) | ROMK retest 0.061
CCCCc1ccc(S(=O)(=O)NCCc2ccncc2)cc1	none (no result: ROMK mod, KCC2 mod) | ROMK retest 0.062
Cc1cc(S(=O)(=O)N2CCN(c3ccc(F)cc3)CC2)c(C)s1	none (no result: ROMK mod, KCC2 mod)

Source: PubChem
